Results on 7 compounds are retold here after ChEMBL document CHEMBL3860066, “β-Sulfonamido Functionalized Aspartate Analogues as Excitatory Amino Acid Transporter Inhibitors: Distinct Subtype Selectivity Profiles Arising from Subtle Structural Differences” (J Med Chem, 2016).

Common to all, as to type: cell-based
Test [1] concerns HEK293. Put plainly: Selectivity ratio of IC50 for human EAAT3 expressed in HEK293 cells to IC50 for human EAAT1 expressed in HEK293 cells.
Test [2] deals with Excitatory amino acid transporter 1 (Homo sapiens, UniProt P43003). Put plainly: Inhibition of [3H]-D-Asp uptake at human EAAT1 expressed in HEK293 cells measured after 3 mins by TopCount method. As to conditions: read-out: IC50. Put shortly:
(§1)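 Stably transfected EAAT1-, EAAT2- or EAAT3-HEK293 lines grown in high-glucose GlutaMAX DMEM with 5% dialyzed FBS, penicillin/streptomycin and 1 […] G418. Cells were seeded and reached confluence in 16−24 h, then washed in uptake buffer (HBSS, 20 mM HEPES, 1 mM CaCl₂, 1 mM MgCl₂, pH 7.4). Uptake ran 3 min at room temperature with 100 nM [³H]-D-aspartate plus test compound at varied concentrations. Two ice-cold washes, then scintillation counting. IC₅₀ from concentration−inhibition curves, n = 3−5.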

Test [3] concerns HEK293. Put plainly: Selectivity ratio of IC50 for human EAAT3 expressed in HEK293 cells to IC50 for human EAAT2 expressed in HEK293 cells.
Test [4] addresses Excitatory amino acid transporter 2 (Homo sapiens, UniProt P43004). In words: Inhibition of [3H]-D-Asp uptake at human EAAT2 expressed in HEK293 cells measured after 3 mins by TopCount method. Put shortly: as §1
For test [5], the target named is T1, Excitatory amino acid transporter 3 (Homo sapiens, UniProt P43005).
T1 sequence (P43005 whole entry): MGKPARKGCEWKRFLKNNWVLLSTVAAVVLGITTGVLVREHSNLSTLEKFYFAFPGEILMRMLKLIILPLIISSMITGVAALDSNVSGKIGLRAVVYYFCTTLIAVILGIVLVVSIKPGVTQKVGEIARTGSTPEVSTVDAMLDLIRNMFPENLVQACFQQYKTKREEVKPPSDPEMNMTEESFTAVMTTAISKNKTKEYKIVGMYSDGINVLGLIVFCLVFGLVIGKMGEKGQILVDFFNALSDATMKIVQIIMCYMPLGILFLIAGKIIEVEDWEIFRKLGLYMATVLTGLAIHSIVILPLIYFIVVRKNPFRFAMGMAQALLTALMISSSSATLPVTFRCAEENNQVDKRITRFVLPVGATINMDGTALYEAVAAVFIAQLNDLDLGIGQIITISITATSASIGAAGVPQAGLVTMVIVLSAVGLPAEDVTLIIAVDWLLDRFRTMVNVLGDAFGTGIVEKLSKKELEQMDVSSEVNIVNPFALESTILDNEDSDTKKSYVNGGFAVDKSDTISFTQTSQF
Put plainly: Inhibition of [3H]-D-Asp uptake at human EAAT3 expressed in HEK293 cells measured after 3 mins by TopCount method. As to conditions: read-out: IC50. Put shortly: as §1

In test [6] the test system is HEK293. In words: Selectivity ratio of IC50 for human EAAT2 expressed in HEK293 cells to IC50 for human EAAT1 expressed in HEK293 cells.
The subject of test [7] is HEK293. Put plainly: Selectivity ratio of IC50 for human EAAT1 expressed in HEK293 cells to IC50 for human EAAT2 expressed in HEK293 cells.

Chain of Excitatory amino acid transporter 2 (P43004 whole entry): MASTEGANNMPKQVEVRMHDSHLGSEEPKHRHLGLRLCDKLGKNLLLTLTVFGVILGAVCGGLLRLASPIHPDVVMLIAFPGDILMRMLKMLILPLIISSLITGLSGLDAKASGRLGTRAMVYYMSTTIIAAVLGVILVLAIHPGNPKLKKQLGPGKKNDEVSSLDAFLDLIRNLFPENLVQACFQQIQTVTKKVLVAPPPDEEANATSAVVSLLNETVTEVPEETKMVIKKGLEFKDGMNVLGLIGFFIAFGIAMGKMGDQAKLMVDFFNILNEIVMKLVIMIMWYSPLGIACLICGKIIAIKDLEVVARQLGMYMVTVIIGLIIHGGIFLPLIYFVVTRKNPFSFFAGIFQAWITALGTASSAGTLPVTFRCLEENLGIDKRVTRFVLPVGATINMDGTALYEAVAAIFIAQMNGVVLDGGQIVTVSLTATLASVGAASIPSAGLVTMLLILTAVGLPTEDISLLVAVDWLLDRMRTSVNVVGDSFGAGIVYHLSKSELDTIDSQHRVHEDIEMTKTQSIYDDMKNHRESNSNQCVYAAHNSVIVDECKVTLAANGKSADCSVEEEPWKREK
Chain of Excitatory amino acid transporter 1 (P43003 whole entry, the tested form may be a part): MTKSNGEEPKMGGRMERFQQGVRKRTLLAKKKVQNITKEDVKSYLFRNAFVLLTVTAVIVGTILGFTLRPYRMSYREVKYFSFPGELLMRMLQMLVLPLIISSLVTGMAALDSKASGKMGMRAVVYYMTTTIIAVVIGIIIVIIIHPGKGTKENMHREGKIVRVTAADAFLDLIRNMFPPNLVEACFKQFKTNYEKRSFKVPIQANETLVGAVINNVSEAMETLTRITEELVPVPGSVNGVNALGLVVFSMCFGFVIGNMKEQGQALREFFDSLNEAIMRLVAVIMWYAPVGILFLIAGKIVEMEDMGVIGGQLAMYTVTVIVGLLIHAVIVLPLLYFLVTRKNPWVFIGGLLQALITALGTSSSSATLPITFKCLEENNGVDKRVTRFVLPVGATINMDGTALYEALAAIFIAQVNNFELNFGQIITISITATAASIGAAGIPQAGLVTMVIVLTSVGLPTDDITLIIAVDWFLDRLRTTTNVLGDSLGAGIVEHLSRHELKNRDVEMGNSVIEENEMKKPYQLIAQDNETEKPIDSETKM

For the compound `N[C@H](C(=O)O)C(NS(=O)(=O)c1ccc(-c2ccccc2)cc1)C(=O)O` (mixture of isomers), the Ratio IC50 in the test on HEK293 [1] and in the test with HEK293 [3] was 10 to 40 in each case. Moreover, the IC50 in test [2] was 2.3 µM; in test [4] (read-out: IC50) it was 0.5 µM; in test [5] it was 20 µM.

`N[C@H](C(=O)O)C(NS(=O)(=O)c1ccc(F)c(F)c1)C(=O)O` (mixture of isomers): the Ratio IC50 is 9 in the test with HEK293 [1] and 14 in the test with HEK293 [6]. Besides, the IC50 in test [2] was 0.8 µM; in test [4] (read-out: IC50), 11 µM; in test [4] (read-out: pIC50 (converted)) it was 1.1 µM; in test [5], 7.4 µM.

Regarding `N[C@H](C(=O)O)C(NS(=O)(=O)c1c(F)c(F)c(F)c(F)c1F)C(=O)O` (single isomer, unassigned; diastereomer 2), the Ratio IC50 in the test on HEK293 [1] turned out to be 10; with HEK293 [6], 6.

Regarding `N[C@H](C(=O)O)C(NS(=O)(=O)c1cc(F)c(F)cc1F)C(=O)O` (mixture of isomers), the figures for the Ratio IC50 in the test with HEK293 [1] and in the test with HEK293 [6] were 4 and 9, respectively. The IC50 came to 2.5 µM in test [2], 22 µM in test [4] (read-out: IC50) and 10 µM in test [5].

As for `Cc1cc(C)cc(S(=O)(=O)NC(C(=O)O)[C@H](N)C(=O)O)c1` (mixture of isomers), the Ratio IC50 in the test on HEK293 [7] and in the test on HEK293 [3] was 5 to 9 each time. The IC50 in test [2] came to 63 µM; in test [4] (read-out: IC50), 11 µM; in test [5], 100 µM.

As to `N[C@H](C(=O)O)C(NS(=O)(=O)c1cccc(C(F)(F)F)c1)C(=O)O` (mixture of isomers), the figures for the Ratio IC50 with HEK293 [7] and in the test with HEK293 [3] were 30 and 50, respectively. Also, the IC50 in test [2] is 100 µM; in test [4] (read-out: IC50), 2.8 µM; in test [5] it was 150 µM.

Consider `N[C@H](C(=O)O)C(NS(=O)(=O)c1cccc2ccccc12)C(=O)O` (mixture of isomers), for which the Ratio IC50 in the test with HEK293 [7] and in the test on HEK293 [3] was 5 in each case. The IC50 in test [2] amounted to 65 µM; in test [4] (read-out: IC50) it was 14 µM; in test [5] it was 63 µM.
